Active and inactive are the calls of the source.
Tests used:
Mus musculus [1] = assay: Anticonvulsant activity in ip dosed mouse assessed as inhibition of PTZ-induced clonic seizure after 4 hrs; format: functional; conditions: for minimal effective dose: read-out: MED
Summary of the method: (§1)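 Male Kunming mice were dosed ip with the compound suspended in 0.5% methylcellulose at 30, 100 and 300 mg/kg, one to four mice per dose. Pentylenetetrazole in 0.9% saline was given subcutaneously at 0.5 h and 4.0 h. Protection meant no threshold seizure, i.e. no single clonic spasm episode lasting at least 5 s. The minimal dose active in half or more of the mice was recorded.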

Mus musculus [2] = assay: Neurotoxicity against ip dosed mouse by rotarod test after 0.5 hrs; format: toxicity, organism-based; conditions: in vivo
Summary of the method: (§2)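 Mice were trained on a 1-in. knurled rod turning at 6 rpm, then given 30, 100 or 300 mg/kg ip as a suspension in 0.5% methylcellulose. They were tested at 0.5 h and 4.0 h. Neurotoxicity meant failure to keep balance on the rod for at least 1 min in each of four trials. The minimal dose affecting half or more of the mice was recorded.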

Mus musculus [3] = assay: Anticonvulsant activity in ip dosed mouse assessed as inhibition of maximum electric shock-induced hind limb tonic extension after 0.5 hrs; format: functional; conditions: Hindlimb; for minimal effective dose: read-out: MED
Summary of the method: (§3)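 Male Kunming mice received the compound ip as a suspension in 0.5% methylcellulose at 30, 100 and 300 mg/kg, one to four mice per dose. At 0.5 h and 4.0 h, a 60-Hz, 50-mA current was given through corneal electrodes for 0.25 s. Absence of hindlimb tonic extension counted as protection. The minimal dose protecting half or more of the mice was recorded.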

Mus musculus [4] = assay: Anticonvulsant activity in ip dosed mouse assessed as inhibition of maximum electric shock-induced hind limb tonic extension after 4 hrs; format: functional; conditions: Hindlimb; for minimal effective dose: read-out: MED; summary of the method: as §3
Mus musculus [5] = assay: Anticonvulsant activity in ip dosed mouse assessed as inhibition of maximum electric shock-induced hind limb tonic extension; format: functional; conditions: Hindlimb
Mus musculus [6] = assay: Anticonvulsant activity in ip dosed mouse assessed as inhibition of PTZ-induced clonic seizure; format: functional
Summary of the method: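 Male Kunming mice (20 ± 2.0 g) were used. Test drug was given ip to groups of 10 mice over a range of doses until at least three points fell between 10% and 90% seizure protection or minimal neurotoxicity. […] Neurotoxicity was scored on the rotorod 30 min after dosing. PI = TD50/ED50.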

Mus musculus [7] = assay: Neurotoxicity against ip dosed mouse by rotarod test after 4 hrs; format: toxicity, organism-based; conditions: in vivo; summary of the method: as §2
Mus musculus [8] = assay: Anticonvulsant activity in ip dosed mouse assessed as inhibition of PTZ-induced clonic seizure after 0.5 hrs; format: functional; conditions: for minimal effective dose: read-out: MED; summary of the method: as §1
Mus musculus [9] = assay: Protective index, ratio of TD50 for mouse to ED50 for inhibition of subcutaneous pentylenetetrazole-induced seizure in mouse; format: functional
[10] = Toxicity against ip dosed mouse; format: organism-based; conditions: in vivo
Mus musculus [11] = organism: Mus musculus; assay: Protective index, ratio of TD50 for mouse to ED50 for inhibition of maximal electroshock-induced seizure in mouse; format: functional

Row | Compound | Activity (Mus musculus [1]) | Activity (Mus musculus [2]) | minimal effective dose (Mus musculus [3]) [mg/kg] | minimal effective dose (Mus musculus [4]) [mg/kg] | ED50 (Mus musculus [5]) [mg/kg] | ED50 (Mus musculus [6]) [mg/kg] | Activity (Mus musculus [7]) | minimal effective dose (Mus musculus [8]) [mg/kg] | Ratio (Mus musculus [9]) | TD50 [10] [mg/kg] | Ratio (Mus musculus [11]) | MED (Mus musculus [2]) [mg/kg] | Activity (Mus musculus [4]) | MED (Mus musculus [7]) [mg/kg] | Activity (Mus musculus [8]) | minimal effective dose (Mus musculus [1]) [mg/kg] | Activity (Mus musculus [3])
1 | CC(C)(C)c1ccc(C(=O)NN2C(=O)NC3(CC3(C)C)C2=O)cc1 (stereo not drawn) | inactive | Not Active | 30 | 100 | 25.3 | 208 | Not Active | 100 | 1.8 | 382 | 15.5 | – | – | – | – | – | –
2 | COc1cc(C(=O)NN2C(=O)NC3(CC3(C)C)C2=O)cc(OC)c1OC (stereo not drawn) | inactive | – | 300 | – | – | – | – | – | – | – | – | 100 | inactive | 300 | inactive | – | –
3 | CC1(C)CC12NC(=O)N(NC(=O)c1ccccc1)C2=O (stereo not drawn) | inactive | – | 300 | – | – | – | Not Active | 300 | – | – | – | 300 | inactive | – | – | – | –
4 | CCC1(C)CC(=O)NC1=O (stereo not drawn) [ETHOSUXIMIDE] | – | Not Active | – | – | – | – | Not Active | 100 | – | – | – | – | inactive | – | – | 300 | inactive
5 | CC1(C)CC12NC(=O)N(N1C(=O)c3ccccc3C1=O)C2=O (stereo not drawn) | – | Not Active | 30 | 100 | 13.7 | 137 | Not Active | 300 | 2.8 | 387 | 17.8 | – | – | – | – | 300 | –
6 | CC1(C)CC12NC(=O)N(NC(=O)c1cccnc1)C2=O (stereo not drawn) | inactive | – | – | 300 | – | – | – | – | – | – | – | 100 | – | 300 | inactive | – | inactive
7 | Cc1ccc(C(=O)NN2C(=O)NC3(CC3(C)C)C2=O)cc1 (stereo not drawn) | – | Not Active | 100 | – | – | – | – | – | – | – | – | – | inactive | 300 | inactive | 300 | –
8 | COc1ccc(C(=O)NN2C(=O)NC3(CC3(C)C)C2=O)cc1OC (stereo not drawn) | – | Not Active | 300 | 300 | – | – | – | – | – | – | – | – | – | 300 | inactive | 300 | –
9 | CCCC(CCC)C(=O)[O-].[Na+] [VALPROATE SODIUM] | – | – | – | – | – | 149 | – | – | – | – | – | – | – | – | – | – | –
10 | CC1(C)CC12NC(=O)N(NC(=O)c1ccc([N+](=O)[O-])cc1)C2=O (stereo not drawn) | inactive | Not Active | 300 | 300 | – | – | Not Active | 300 | – | – | – | – | – | – | – | – | –
11 | CCC1(c2ccccc2)C(=O)NC(=O)NC1=O [PHENOBARBITAL] | – | – | – | – | 21.8 | 13.2 | – | – | – | – | – | – | – | – | – | – | –
12 | CC1(C)CC12NC(=O)N(NC(=O)c1ccc(C(F)(F)F)cc1)C2=O (stereo not drawn) | – | Not Active | 30 | 30 | 9.2 | 62.1 | Not Active | 300 | 6.7 | 422 | 45.8 | – | – | – | – | 300 | –
13 | NC(=O)N1c2ccccc2C=Cc2ccccc21 [CARBAMAZEPINE] | – | – | – | – | 8.8 | > 100 | – | – | – | – | – | – | – | – | – | – | –
14 | CC1(C)CC12NC(=O)N(NC(=O)c1cccs1)C2=O (stereo not drawn) | inactive | – | – | 300 | – | – | – | – | – | – | – | 100 | – | 300 | inactive | – | inactive
15 | CN(C)c1ccc(C(=O)NN2C(=O)NC3(CC3(C)C)C2=O)cc1 (stereo not drawn) | inactive | Not Active | 300 | 300 | – | – | Not Active | 100 | – | – | – | – | – | – | – | – | –
16 | O=C1NC(=O)C(c2ccccc2)(c2ccccc2)N1 [PHENYTOIN] | inactive | – | 30 | 30 | – | > 300 | – | – | – | – | – | 100 | – | 100 | inactive | – | –
17 | CC1(C)CC12NC(=O)N(NC(=O)c1ccc(Cl)cc1)C2=O (stereo not drawn) | inactive | Not Active | 100 | 300 | – | – | Not Active | 300 | – | – | – | – | – | – | – | – | –
18 | CC1(C)CC12NC(=O)N(NC(=O)c1ccncc1)C2=O (stereo not drawn) | inactive | – | – | 300 | – | – | – | – | – | – | – | 100 | – | 300 | inactive | – | inactive
19 | COc1ccc(C(=O)NN2C(=O)NC3(CC3(C)C)C2=O)cc1 (stereo not drawn) | inactive | Not Active | 100 | – | – | – | – | – | – | – | – | – | inactive | 300 | inactive | – | –
20 | CC1(C)CC12NC(=O)N(NC(=O)c1ccccc1F)C2=O (stereo not drawn) | inactive | Not Active | 100 | – | – | – | – | – | – | – | – | – | inactive | 300 | inactive | – | –
21 | CC1(C)CC12NC(=O)N(NC(=O)c1ccccc1Cl)C2=O (stereo not drawn) | inactive | Not Active | 300 | – | – | – | – | 300 | – | – | – | – | inactive | 300 | – | – | –
22 | CC1(C)CC12NC(=O)N(NC(=O)c1ccc(Br)cc1)C2=O (stereo not drawn) | – | – | 300 | 300 | – | – | – | – | – | – | – | 300 | – | 300 | inactive | 300 | –
23 | Cc1cccc(C(=O)NN2C(=O)NC3(CC3(C)C)C2=O)c1 (stereo not drawn) | inactive | Not Active | 100 | – | – | – | Not Active | – | – | – | – | – | inactive | – | inactive | – | –
24 | CC1(C)CC12NC(=O)N(NC(=O)c1ccco1)C2=O (stereo not drawn) | inactive | – | – | 300 | – | – | – | – | – | – | – | 100 | – | 300 | inactive | – | inactive
25 | CC1(C)CC12NC(=O)N(NC(=O)c1ccc(F)cc1)C2=O (stereo not drawn) | inactive | Not Active | 100 | 300 | – | – | – | 300 | – | – | – | – | – | 300 | – | – | –

Source: ChEMBL document CHEMBL1629500, “Synthesis and anticonvulsant activity of N-3-arylamide substituted 5,5-cyclopropanespirohydantoin derivatives” (Eur J Med Chem, 2010)
